PREPL inhibitor = inhibits the human prolyl oligopeptidase-like enzyme | Q4J6C6 | 320,000 tested, 0.68% active | inhibition, % at 5.96 µM | recombinant PREPL, fluorescence polarization activity-based probe; in the data active = inhibition above about 43%;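 note: 0% = enzyme with DMSO and 100% = wells lacking enzyme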
CHOP inh = inhibitors of CHOP induction in ER stress response. AID 2732. inhibition, % at 10 µM. CHO-K1 CHOP-promoter luciferase, tunicamycin-induced, 15-18 h. 220,000 tested, 3.8% active;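 active = compounds that reduced the stress-induced luciferase reporter signal by more than about 70% of percent inhibition, limit read from the data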;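 note: 0% = tunicamycin plus vehicle and 100% = wells without tunicamycin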
GRIN3A LBD mod = NR3A (human) ligand-binding domain modulation; 340,000 tested, 2.5% active; AID 1259313; NR3A LBD differential scanning fluorimetry, Tm shift; 0% = protein alone, 100% = glycine-bound protein; Tm shift relative to glycine control, % at 25 µM;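 active = melting temperature shift of at least 10% of the positive control shift, at one fixed dose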
T cruzi inh = T. cruzi replication inhibition. 300,000 tested, 1.4% active. inhibition, % (concentration not given with the values). T. cruzi beta-gal in NIH3T3, luminescence, 90 h;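 active = mean inhibition across valid replicates above about 55%, limit read from the data; inconclusive = mean below that limit but half or more replicates reach it; inactive = mean below it, under half of replicates reach it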;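 note: signal also drops with host cell toxicity which is not excluded here; 0% = plate median of DMSO wells and 100% = zero luminescence signal; higher percent means less beta-gal luminescence so fewer parasites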
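Material: NIH/3T3 host cells with β-galactosidase reporter T. cruzi; Input: 5,000 host fibroblasts per well; Medium: DMEM, 2% fetal bovine serum; Compound: 50 nL DMSO compound solution per well; Schedule: 3 h host attachment, then at least 90 h co-culture; Detection: luminescent β-galactosidase signal after 60 min lysis.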
Beta cell apopt = beta cell apoptosis inhibition; INS-1E cytokine-induced death, ATP luminescence, 48 h; percent of positive-control rescue, neutral wells zero; protection from apoptosis, % (no concentration beside the values); 300,000 tested, 0.8% active; AID 435005;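 active = Every replicate reaches about 75%, or at least half do and their mean reaches it too, limit read from the data; inconclusive = At least half of replicates reach the limit but their mean does not; inactive = Under half of replicates reach the limit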;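 note: 0% = cytokine-treated negative control wells and 100% = positive control rescue; higher means more ATP so stronger rescue from cytokine killing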
CSC inhib = cancer stem cell inhibition. cancer stem cell-like cells viability, luminescence. inhibition, % at 7.5 µM. 300,000 tested, 1.1% active; in the data active = inhibition above about 75%; inconclusive = no clear call, values can overlap the other calls; tested in HMLE shEcad cells
CHOP confirm = confirmation of CHOP induction inhibitors. shares compounds with CHOP inh. inhibition, % at 10 µM. CHO-CHOP promoter luciferase reporter, tunicamycin-induced, luminescence. 2,100 tested, 45% active;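 active = mean of three repeat readings of reporter signal inhibition above a set limit, cut at about 70% in these data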;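 note: 0% = tunicamycin plus vehicle and 100% = wells lacking tunicamycin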
* = called active by the depositor; ? = inconclusive; · = no result given. The list is not random: actives were taken first. Their share in the collection is about 6.7%.

SMILES	PREPL inhibitor	CHOP inh	GRIN3A LBD mod	T cruzi inh	Beta cell apopt	CSC inhib	CHOP confirm
Nc1nonc1-c1nc2ccccc2n1Cc1ccc(F)cc1Cl	3	100*	-14	-5	-30	5	-41
Cc1cc(C)c2nc(-c3ccccn3)cc(C(=O)Nc3cc(C)on3)c2c1	2	101*	1	25	7	1	99*
OCC1(CCOc2ccccc2)CCN(Cc2nc3ccc(F)cc3[nH]2)CC1	-10	4	-1	-11	-3	-4	·
O=C(Nc1nnc(-c2ccccc2Cl)o1)c1ccco1	7	-21	0	-4	-5	-12	·
COc1ccc(CN(CC(=O)NCC2CCCO2)C(=O)CCC(=O)Nc2nccs2)cc1 (centres undefined)	10	·	-1	-3	-1	-19	·
Nc1cc(N)c(OCC(F)(F)F)cc1OCC(F)(F)F	32	102*	-2	2	6	-7	0
Cc1ccc(-c2ccc(/C=C(\C#N)C(=O)Nc3cc(C)nn3-c3ccccc3)o2)cc1	1	104*	·	16	18	37	89*
c1cc2c(cc1C1CCCCC1)c1c3n2CCCNC3CCC1 (centres undefined)	35	·	0	22	18	7	-44
S=c1[nH]nc(C2CCCCC2)n1/N=C/C(Cl)=C\c1ccccc1	1	102*	-11	-79	-8	109*	29
COc1ccc2oc(=O)c(-c3cn4ccc(C)cc4n3)cc2c1	8	97*	-2	-25	-9	·	-30
O=C1CSC(c2ccc([N+](=O)[O-])cc2)N1c1ccc(O)cc1 (centres undefined)	2	·	0	-21	0	4	·
CCNC(=O)c1c(NC(=O)c2cc(-c3cc(C)ccc3O)n[nH]2)sc2c1CCCC2	7	101*	-2	46	44	?	106*
Cc1ccccc1NC(=O)CSc1nc(N)c(C#N)c(-c2cccs2)c1C#N	-3	105*	0	9	16	-9	21
O=S(c1ccc2ccccc2c1)c1cnns1 (centres undefined)	-4	105*	-1	·	-24	40	3
COC(=O)c1ccc(CSc2nnc(C)n2N)o1	5	-11	3	-2	1	-31	·
Cn1c(=O)c2c(nc(Sc3ncnn3CC(=O)NC(C)(C)C)n2C)n(C)c1=O	4	100*	-2	-8	-3	-8	15
Cc1cc(Cl)ccc1OCc1cn2cccnc2n1	-28	-36	-2	-11	2	-16	·
Cc1nc(SCC(=O)Nc2ccccc2)c2oc3ccccc3c2n1	-12	96*	0	6	3	·	32
CCc1nnc(NC(=O)c2sc3nc4c(cc3c2N)CCCCCC4)s1	19	105*	-6	-9	8	50	2
O=c1cc(C(Cl)(Cl)Cl)oc2c1ccc1ccccc12	-16	100*	2	69*	73	116*	-10
CC[n+]1c(/C=C2\Sc3ccccc3N2C)ccc2cccc(C)c21	·	104*	-3	63*	·	·	110*
CN(Cc1cccs1)c1ncnc2sccc12	2	65	0	-26	5	-10	·
CCOc1cc(C)nc(N2CCC(C(=O)NCC3CCCO3)CC2)n1 (centres undefined)	·	·	3	·	·	·	·
O=C(Nc1cccc(Cl)c1)C1CCCN(S(=O)(=O)c2ccc(F)cc2)C1 (centres undefined)	1	99*	-9	8	·	·	42
CCc1nnc(NS(=O)(=O)c2ccc(NC(=S)NC(=O)/C=C/c3ccc(C(C)C)cc3)cc2)s1	-42	105*	15*	-3	-2	52	118*
SMILES	PREPL inhibitor	CHOP inh	GRIN3A LBD mod	T cruzi inh	Beta cell apopt	CSC inhib	CHOP confirm
Cc1ccc(S(=O)(=O)N2CCN(C(=O)COC(=O)CCOc3ccccc3)CC2)c(C)c1	18	·	2	·	-3	·	·
S=C(Nc1ccccc1)Nc1ccc(OCc2ccc(Cl)cc2Cl)cc1	16	108*	14*	-15	2	·	115*
CN(c1ccccc1)c1ccc(/C=C/[N+](=O)[O-])cc1	17	110*	16*	33	89*	-1	-96
O=C1N[C@H](C(=O)O)CS1	8	·	·	-16	·	3	·
CC(Sc1nnc2n1CCCCC2)C(=O)Nc1ccc(S(N)(=O)=O)cc1 (centres undefined)	·	·	2	·	·	·	·
Cc1cccc(C)c1OCc1cc(C(=O)N2CCN(C3CCCC3)CC2)no1	4	·	4	29	-7	11	·
Cc1ccc(O)c(-c2cc(-c3ccccc3C)[nH]n2)c1	·	106*	4	-4	·	·	8
NC(=O)c1cnccc1C=Cc1ccccc1	·	·	0	·	·	·	·
O=C1C2CC3N1CCC31c3ccccc3-n3c1c2ccc3=O (centres undefined)	·	·	-1	·	·	·	·
CN(c1ccccc1)C1CCCCC1NS(=O)(=O)c1ccc(Cl)cc1 (centres undefined)	20	96*	-9	23	4	-7	27
CC1(C)C(C=C(Cl)Cl)C1C(=O)Nc1ccc([N+](=O)[O-])cc1 (centres undefined)	-3	104*	8	·	96*	54	58
CC(NC(=O)COc1ccccc1)C(c1ccccc1)N1CCN(C)CC1 (centres undefined)	-10	98*	1	-2	-7	-5	21
Cc1ccc(S(=O)(=O)N2CCCC2)cc1C(=O)NCc1ccccc1CN1CCCC1	7	·	3	·	0	8	·
COc1ccc(-c2nn(-c3ccccc3)cc2/C=N/N2C(=O)CSC2=S)cc1	14	112*	-1	-19	106*	108*	77*
CC(/C=N/n1c(COc2ccccc2)n[nH]c1=S)=C\c1ccccc1	-12	111*	-6	1	5	-22	-8
Cc1cnc(C(=O)OCC(=O)Nc2c(Cl)cc(Cl)cc2Cl)cn1	12	·	-1	·	5	6	·
Nc1cccc2c1C(=O)N(C(=O)/C=C/c1ccc(F)cc1)C2=O	-2	103*	-7	-6	-1	-3	-111
CC1CCN(S(=O)(=O)c2ccc(C(=O)Nc3sccc3C(N)=O)cc2)CC1	-10	97*	-1	12	2	-13	58
CCSc1nc(O)cc(=O)[nH]1	-3	6	2	-8	0	-6	·
CC(=O)Nc1ccc(S(=O)(=O)Nc2nc3ccccc3nc2Nc2ccc(O)c(C(=O)O)c2)cc1	-2	·	8	-6	-5	-4	·
